Source: publication PMC11193445 (International Journal of Nanomedicine, 2024)

System: MDA-MB-231 cells
Assay: Dox intracellular localization by confocal microscopy
Assay type: cell-based, human
Settings: free Dox 7.5 µM, NF-Dox 50 µM (7.5 µM of Dox), 1 h, 37 °C
Procedure, shortened: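 MDA-MB-231 cells were seeded on coverslips at 5×10^4 cells/well and grown 24 h. They were exposed 1 h at 37 °C, washed twice in PBS, fixed 10 min in ice-cold 4% PFA, and mounted in DAPI-containing antifade. Intrinsic Dox fluorescence (RFP channel) and DAPI nuclei were imaged with a 63× oil objective. Images represent three separate experiments.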

SMILES: COc1cccc2c1C(=O)c1c(O)c3c(c(O)c1C2=O)C[C@@](O)(C(=O)CO)C[C@@H]3O[C@H]1C[C@H](N)[C@H](O)[C@H](C)O1 [Dox, Doxorubicin]
- Dox cellular uptake and localization (confocal, red fluorescence): not significant
